According to ChEMBL document CHEMBL2029204, “Latent hit series hidden in high-throughput screening data” (J Med Chem, 2012):
The source made the active and inactive calls. The calls are words filed in the database; no cut-off is given here.

Tests used:
Nucleic Acid [1] = experiment: Agonist activity at ECMV genomic RNA internal ribosomal entry site in human HuH7 cells after 24 hrs by firefly luciferase reporter gene assay; type: functional, cell-based; details: Encephalomyocarditis virus; Huh-7
How it was run: (§1)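 Cells carry a bicistronic construct (Neo translated cap-dependently, firefly luciferase under EMCV IRES) and are grown with Geneticin. After 24 h with or without compound, resazurin viability is read first, then cells are lysed and luciferase is quantified (Steady-Glo). Dose response uses eight concentrations from 0 to 10 μM in quadruplicate. Normalization: DMSO 0%, 500 μM benzalkonium chloride −100%. Values reported are AC50, absolute AC50 (activity at −50% for antagonists, 50% for agonists) and Amax (activity at highest concentration).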

Huh-7 = experiment: Cytotoxicity against human HuH7 cells after 24 hrs by resazurin reduction assay; type: cell-based; details: huh-7, 24 h
How it was run: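 Same multiplexed wells as the luciferase readout: cells with the Neo/EMCV-IRES-Fluc construct under Geneticin, exposed to compound for 24 h, then viability is read by non-invasive resazurin reduction before lysis. Eight concentrations from 0 to 10 μM, in quadruplicate. Activity is normalized to DMSO (0%) and 500 μM benzalkonium chloride (−100%).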

Nucleic Acid [2] = experiment: Agonist activity at ECMV genomic RNA internal ribosomal entry site in human HuH7 cells assessed as activity measured at the highest concentration after 24 hrs by firefly luciferase reporter gene assay relative to control; type: functional, cell-based; details: Encephalomyocarditis virus; Huh-7; how it was run: as §1
Nucleic Acid [3] = experiment: Antagonist activity at ECMV genomic RNA internal ribosomal entry site in human HuH7 cells after 24 hrs by firefly luciferase reporter gene assay; type: functional, cell-based; details: Encephalomyocarditis virus; Huh-7; how it was run: as §1
Nucleic Acid [4] = experiment: Antagonist activity at ECMV genomic RNA internal ribosomal entry site in human HuH7 cells after 24 hrs by firefly luciferase reporter gene assay relative to control; type: functional, cell-based; details: Encephalomyocarditis virus; Huh-7; how it was run: as §1

COc1ccc2[nH]c3c(c2c1)CCn1c-3nc2cc3sc4c(c3cc2c1=O)CCCCCC4
Activity (Nucleic Acid [1]): 2.16 µM | Activity (Huh-7): Non-toxic | Activity (Nucleic Acid [2]): 26.2

COc1ccccc1N1CCN(CC(O)COc2cccc3ccccc23)CC1 (configuration not stated) [NAFTOPIDIL]
Activity (Nucleic Acid [3]): 1.48 µM | Activity (Huh-7): Non-toxic | Activity (Nucleic Acid [4]): -34

COc1ccccc1N1CCN(CC(O)COc2ccc(-c3cc(C#N)c(=O)[nH]c3C)cc2)CC1 (configuration not stated) [SATERINONE]
Activity (Nucleic Acid [3]): 5.46 µM | Activity (Huh-7): Non-toxic | Activity (Nucleic Acid [4]): 172

CCc1cc2cc3c(=O)n4c(nc3cc2s1)-c1[nH]c2ccc(OC)cc2c1CC4
Activity (Nucleic Acid [1]): 0.35 µM | Activity (Huh-7): Non-toxic | Activity (Nucleic Acid [2]): 33.5

O=c1c2ccccc2nc2n1CCc1c-2[nH]c2ccccc12 [RUTAECARPINE]
Activity (Nucleic Acid [1]): 27.6 µM | Activity (Huh-7): Non-toxic | Activity (Nucleic Acid [2]): 1030

COc1ccc(OCC(O)CN2CCN(c3ccccc3OC)CC2)c(C(C)(C)C)c1 (configuration not stated)
Activity (Nucleic Acid [3]): 3.08 µM | Activity (Huh-7): Non-toxic | Activity (Nucleic Acid [4]): -42

COCCn1c(NC(COC)c2ccc(OC)c(OC)c2)nc2c1c(=O)n(C)c(=O)n2C (configuration not stated)
Activity (Nucleic Acid [1]): inactive | Activity (Huh-7): Non-toxic | Activity (Nucleic Acid [2]): 0.53

COc1ccc2[nH]c3c(c2c1)CCn1c-3nc2cc3sc4c(c3cc2c1=O)CCCC4
Activity (Nucleic Acid [1]): inactive | Activity (Huh-7): Non-toxic | Activity (Nucleic Acid [2]): -7.44

COCCn1c(NC(CO)c2ccc(OC)c(OC)c2)nc2c1c(=O)n(C)c(=O)n2C (configuration not stated)
Activity (Nucleic Acid [1]): 42.8 µM | Activity (Huh-7): Non-toxic | Activity (Nucleic Acid [2]): 346
